# Source: ChEMBL document CHEMBL3745639, “Structure-activity relationships for lipoprotein lipase agonists that lower plasma triglycerides in vivo” (Eur J Med Chem, 2015)
# Active and inactive are the calls of the source. Unless noted, the rule behind the calls is not given here.
# Experiments:
# [1] = target: T1, Lipoprotein lipase (Bos taurus) (UniProt P11151); test: Induction of bovine LPL stabilization using intralipid as substrate at 6.25 uM preincubated for 10 mins with human recombinant ANGPTL4 followed by substrate addition measured after 45 mins relative to control
# T1 sequence (whole entry): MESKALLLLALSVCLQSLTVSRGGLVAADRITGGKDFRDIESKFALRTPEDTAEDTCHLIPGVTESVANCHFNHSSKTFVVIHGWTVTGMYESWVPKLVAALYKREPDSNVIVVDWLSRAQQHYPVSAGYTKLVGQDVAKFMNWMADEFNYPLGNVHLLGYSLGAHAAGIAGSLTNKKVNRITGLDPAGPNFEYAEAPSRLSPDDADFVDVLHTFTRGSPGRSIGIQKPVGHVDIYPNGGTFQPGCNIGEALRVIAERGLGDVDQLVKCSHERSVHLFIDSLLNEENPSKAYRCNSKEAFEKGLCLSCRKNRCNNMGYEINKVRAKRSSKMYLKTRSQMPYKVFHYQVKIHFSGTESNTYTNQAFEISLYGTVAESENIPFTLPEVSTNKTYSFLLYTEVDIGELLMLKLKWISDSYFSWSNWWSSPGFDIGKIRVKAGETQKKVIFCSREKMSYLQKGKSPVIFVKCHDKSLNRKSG
# In short: (§1)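 Compound in DMSO in buffer (50 mM potassium phosphate pH 7.4, 0.15 M NaCl, 0.01% Triton X-100), with human ANGPTL4 N-terminal fragment (aa 26-184, 75 nM final) and bovine LPL (15 nM final). Preincubated 10 min at 25 °C with shaking. Stopped after 45 min with 2.5% Triton X-100, and NEFA measured enzymatically. Activity normalised between DMSO+LPL+ANGPTL4 (0%) and DMSO+LPL (100%).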
# [2] = target: T1, Lipoprotein lipase (Bos taurus); test: Induction of bovine LPL stabilization using intralipid as substrate at 25 uM preincubated for 10 mins with human recombinant ANGPTL4 followed by substrate addition measured after 45 mins relative to control; in short: as §1
# [3] = target: T1, Lipoprotein lipase (Bos taurus); test: Induction of bovine LPL stabilization using intralipid as substrate at 12.5 uM preincubated for 10 mins with human recombinant ANGPTL4 followed by substrate addition measured after 45 mins relative to control; in short: as §1
# [4] = target: T1, Lipoprotein lipase (Bos taurus); test: Induction of bovine LPL stabilization using intralipid as substrate at 3.12 uM preincubated for 10 mins with human recombinant ANGPTL4 followed by substrate addition measured after 45 mins relative to control; in short: as §1
Activity [1],Activity [2],Activity [3],Activity [4],Compound
inactive,7.3%,inactive,inactive,Cc1ccc(NC(=O)c2cccc(N3CCCCC3)c2N2C(=O)c3ccc(C(=O)O)cc3C2=O)cc1
45%,73.8%,61.5%,inactive,O=C(O)c1ccc2c(c1)C(=O)N(c1ccc(Nc3ccccc3)c(C(=O)Nc3ccccc3-c3ccccc3)c1)C2=O
inactive,49.5%,inactive,inactive,CCN(CC)c1ccc(N2C(=O)c3ccc(C(=O)O)cc3C2=O)cc1C(=O)Nc1ccc(C)cc1
19.4%,65.8%,42.2%,inactive,Cc1ccc(NC(=O)c2cc(N3C(=O)c4ccc(C(=O)O)cc4C3=O)ccc2N2CCCCC2)cc1C(F)(F)F
inactive,inactive,inactive,inactive,Cc1ccc(NC(=O)c2cc(N3C(=O)c4ccc(C(=O)O)cc4C3=O)ccc2Br)cc1
inactive,inactive,inactive,inactive,Cc1ccc(NC(=O)c2cc(N3C(=O)c4ccccc4C3=O)ccc2N2CCCCC2)cc1
inactive,57%,inactive,inactive,O=C(O)c1ccc2c(c1)C(=O)N(c1ccc(N3CCCCC3)c(C(=O)Nc3ccccc3)c1)C2=O
inactive,inactive,inactive,inactive,O=C(O)c1ccc2c(c1)C(=O)N(c1ccc(NCc3cccnc3)c(C(=O)NCc3cccnc3)c1)C2=O
inactive,inactive,inactive,inactive,COC(=O)c1ccc2c(c1)C(=O)N(c1ccc(N3CCCCC3)c(C(=O)Nc3ccc(C)cc3)c1)C2=O
inactive,inactive,inactive,inactive,O=C(O)c1ccc2c(c1)C(=O)N(c1ccc(N3CCCCC3)c(C(=O)NCc3cccnc3)c1)C2=O
inactive,inactive,inactive,inactive,O=C(O)c1ccc2c(c1)C(=O)N(c1ccc(N3CCCCC3)c(C(=O)NCc3ccccc3)c1)C2=O
inactive,32.6%,inactive,inactive,Cc1ccc(NC(=O)c2cc(N3CCCCC3)cc(N3C(=O)c4ccc(C(=O)O)cc4C3=O)c2)cc1
inactive,inactive,inactive,inactive,COCCNc1ccc(N2C(=O)c3ccc(C(=O)O)cc3C2=O)cc1C(=O)Nc1ccc(C)cc1
inactive,inactive,inactive,inactive,Cc1ccc(NC(=O)c2cc(N3C(=O)c4ccc(C(=O)O)cc4C3=O)ccc2N2CCOCC2)cc1
inactive,inactive,inactive,inactive,COCCOCCOc1ccc(N2C(=O)c3ccc(C(=O)O)cc3C2=O)cc1C(=O)Nc1ccc(C)cc1
inactive,inactive,inactive,inactive,Cc1ccc(NC(=O)c2cc(N3C(=O)c4ccc(Br)cc4C3=O)ccc2N2CCCCC2)cc1
inactive,inactive,inactive,inactive,Cc1ccc(NC(=O)c2cc(N3C(=O)c4ccc(C#N)cc4C3=O)ccc2N2CCCCC2)cc1
32.4%,47%,36.5%,inactive,CCc1ccc(NC(=O)c2cc(N3C(=O)c4ccc(C(=O)O)cc4C3=O)ccc2N2CCCCC2)cc1
inactive,inactive,inactive,inactive,Cc1ccc(NC(=O)c2cc(N3C(=O)c4ccc(C(=O)O)cc4C3=O)ccc2Cl)cc1
60.1%,68.5%,63.3%,inactive,O=C(O)c1ccc2c(c1)C(=O)N(c1ccc(N3CCCCC3)c(C(=O)Nc3ccccc3-c3ccccc3)c1)C2=O

Activity [1],Activity [2],Activity [3],Activity [4],Compound
44.1%,52.5%,59.1%,inactive,CC(C)c1ccc(NC(=O)c2cc(N3C(=O)c4ccc(C(=O)O)cc4C3=O)ccc2Nc2ccccc2)cc1
inactive,inactive,inactive,inactive,COc1ccc(N2C(=O)c3ccc(C(=O)O)cc3C2=O)cc1C(=O)Nc1ccc(C)cc1
37.6%,60%,60.3%,inactive,CCc1ccc(NC(=O)c2cc(N3C(=O)c4ccc(C(=O)O)cc4C3=O)ccc2Nc2ccccc2)cc1
inactive,39.7%,6.2%,inactive,CCCNc1ccc(N2C(=O)c3ccc(C(=O)O)cc3C2=O)cc1C(=O)Nc1ccc(C)cc1
inactive,13.5%,inactive,inactive,Cc1ccc(NC(=O)c2cccc(N3C(=O)c4ccc(C(=O)O)cc4C3=O)c2N2CCCCC2)cc1
9.2%,71%,63.4%,inactive,CCc1cccc(NC(=O)c2cc(N3C(=O)c4ccc(C(=O)O)cc4C3=O)ccc2N2CCCCC2)c1
inactive,inactive,inactive,inactive,O=C(O)c1ccc2c(c1)C(=O)N(c1ccc(Cl)c(C(=O)NCc3cccnc3)c1)C2=O
inactive,inactive,inactive,inactive,O=C(O)c1ccc2c(c1)C(=O)N(c1ccccc1)C2=O
inactive,14.1%,inactive,inactive,Cc1ccc(NC(=O)c2ccc(N3C(=O)c4ccc(C(=O)O)cc4C3=O)cc2N2CCCCC2)cc1
inactive,79%,81.3%,inactive,Cc1ccc(NC(=O)c2ccc(N3CCCCC3)c(N3C(=O)c4ccc(C(=O)O)cc4C3=O)c2)cc1
66.8%,69.8%,73%,inactive,Cc1ccc(NC(=O)c2cc(N3C(=O)c4ccc(C(=O)O)cc4C3=O)ccc2N2CCCCC2)cc1Cl
57.2%,94.4%,80.1%,inactive,Cc1ccc(NC(=O)c2cc(N3C(=O)c4ccc(C(=O)O)cc4C3=O)ccc2Nc2ccccc2)cc1
inactive,72.1%,53.3%,inactive,Cc1ccc(NC(=O)c2cc(N3C(=O)c4ccc(C(=O)O)cc4C3=O)ccc2N2CCCCC2)cc1F
inactive,3.5%,inactive,inactive,Cc1ccc(NC(=O)c2cc(N3C(=O)c4ccc(C(N)=O)cc4C3=O)ccc2N2CCCCC2)cc1
inactive,81.6%,54.6%,inactive,O=C(O)c1ccc2c(c1)C(=O)N(c1ccc(N3CCCCC3)c(C(=O)Nc3ccc(C(F)(F)F)cc3)c1)C2=O
60.6%,67.2%,47.1%,inactive,CCCCCCNc1ccc(N2C(=O)c3ccc(C(=O)O)cc3C2=O)cc1C(=O)Nc1ccc(C)cc1
inactive,11.4%,inactive,inactive,Cc1ccc(NC(=O)c2cc(N3C(=O)c4ccc(N)cc4C3=O)ccc2N2CCCCC2)cc1
inactive,36.3%,55.1%,inactive,Cc1ccc(NC(=O)c2cc(N3CCCCC3)ccc2N2C(=O)c3ccc(C(=O)O)cc3C2=O)cc1
inactive,56.6%,38.6%,inactive,Cc1cccc(NC(=O)c2cc(N3C(=O)c4ccc(C(=O)O)cc4C3=O)ccc2N2CCCCC2)c1
inactive,43.8%,inactive,inactive,COc1ccc(NC(=O)c2cc(N3C(=O)c4ccc(C(=O)O)cc4C3=O)ccc2N2CCCCC2)cc1
